Published values of several laboratories.
Lines come from different studies, so protocols differ. pIC50: −log10 of the molar value.
Cell line: A549
Read-out: cell growth or viability

CCCC(=O)Nc1nc2cc(-c3ccc4ncn(Cc5ccccc5)c(=O)c4c3)ccc2s1  pIC50 (MTT; 72 h): 5.10
CCCCn1cnc2ccc(-c3ccc(NC(=O)CCC)nc3)cc2c1=O  pIC50 (CCK-8; 72 h): 5.50
CCCCCCCCCCCCCCCCCCOc1ccccc1CC(=O)OCCC[N+](C)(C)C  inhibition (SRB; 10 µM): 45.8%
O=C(Nc1ccc(Cl)cc1)Nc1cccc(-c2cn(Cc3cccc(Br)c3)nn2)c1  viability (CCK-8; 20 µM; 72 h): 123%
CCNc1nc2ccc(-c3c/c(=N\c4ccccc4NC(=O)CCN)c4ccccc4o3)cc2o1  inhibition (CCK-8; 1 µM): 14.1%
CCCCCCCCCCCCCCCCCCOCC(COP(=O)([O-])OCC[N+](C)(C)C)OC (stereo not drawn)  inhibition (SRB; 10 µM): 2.5%
COc1ccc(NC(=O)Nc2ccc(-c3cn(Cc4ccc(Br)cc4)nn3)cc2)cc1  viability (CCK-8; 50 µM; 72 h): 101%
O=C(Nc1cccc(-c2cn(Cc3ccc(Br)cc3)nn2)c1)Nc1ccccc1Br  viability (CCK-8; 20 µM; 72 h): 130%
CC(C)(C)[C@H](N)C(=O)Nc1ccccc1/N=c1\cc(-c2ccc3c(c2)OCO3)oc2ccccc12  inhibition (CCK-8; 1 µM): 3.13%
Cc1ccccc1Cn1cc(-c2cccc(NC(=O)Nc3ccc(F)cc3)c2)nn1  viability (CCK-8; 20 µM; 72 h): 114%
C#CCn1cnc2ccc(-c3ccc(NC(=O)CCCC)nc3)cc2c1=O  pIC50 (CCK-8; 72 h): < 5.00
COc1ccc(NC(=O)NCc2cn(Cc3ccc(Br)cc3)nn2)cc1  viability (CCK-8; 50 µM; 72 h): 96.4%
CCCC(=O)Nc1ccc(-c2ccc3ncn(Cc4ccccc4)c(=O)c3c2)cn1  pIC50 (CCK-8; 72 h): < 5.00
O=C(Nc1cccc(-c2cn(Cc3ccc(Cl)cc3)nn2)c1)Nc1ccccc1Br  viability (CCK-8; 50 µM; 72 h): 149%
CCCCC(=O)Nc1ccc(-c2cnc3ncn(CCC)c(=O)c3c2)cn1  pIC50 (CCK-8; 72 h): < 5.00
[NH2][Pt]([NH2])([Cl])[Cl]  GI50 (SRB): 4.9 µM
NCC(=O)Nc1ccccc1/N=c1\cc(-c2ccc3c(c2)OCO3)oc2c(N)cccc12  inhibition (CCK-8; 1 µM): -3.51%
COc1ccc(NC(=O)Nc2ccc(-c3cn(Cc4cccc(Cl)c4)nn3)cc2)cc1  viability (CCK-8; 20 µM; 72 h): 102%
O=C(Nc1ccc(Cl)cc1)Nc1ccc(-c2cn(Cc3ccc(Br)cc3)nn2)cc1  viability (CCK-8; 50 µM; 72 h): 78.8%
COc1ccc(NC(=O)NCc2cn(Cc3ccc(C)cc3)nn2)cc1  viability (CCK-8; 50 µM; 72 h): 71.5%
CCCCCCCCCCCCCCCCCCOc1ccccc1CC(=O)OCC[N+]1(C)CCOCC1  inhibition (SRB; 10 µM): 37.4%
O=C(NCc1cn(Cc2ccc(Br)cc2)nn1)Nc1ccc(Cl)cc1  viability (CCK-8; 50 µM; 72 h): 97%
NCCC(=O)Nc1ccccc1/N=c1\cc(-c2ccc3nc(N)oc3c2)oc2cc(O)ccc12  inhibition (CCK-8; 1 µM): 23.2%
O=C(NCc1cn(Cc2ccc(Cl)cc2)nn1)Nc1ccccc1Br  viability (CCK-8; 20 µM; 72 h): 86.4%
CCCCn1cnc2ccc(-c3ccc(NC(=O)Nc4ccc(C(F)(F)F)cc4)nc3)cc2c1=O  pIC50 (CCK-8; 72 h): < 5.00
O=C(NCc1cn(Cc2ccc(Br)cc2)nn1)Nc1ccccc1Br  viability (CCK-8; 20 µM; 72 h): 88.8%
COc1ccc(NC(=O)Nc2cccc(-c3cn(Cc4cccc(Cl)c4)nn3)c2)cc1  viability (CCK-8; 20 µM; 72 h): 141%
CCNC(=O)Nc1nc2cc(-c3ccc4ncn(Cc5ccccc5)c(=O)c4c3)ccc2s1  pIC50 (MTT; 72 h): 4.96
N[C@@H](CO)C(=O)Nc1ccccc1/N=c1\cc(-c2ccc3c(c2)OCO3)oc2ccccc12  inhibition (CCK-8; 1 µM): -0.16%
CCCCCCCCCCCCCCCCCCOc1cccc(CC(=O)OCC[N+]2(C)CCOCC2)c1  inhibition (SRB; 10 µM): 7.62%
O=C(Nc1ccc(Cl)cc1)Nc1cccc(-c2cn(Cc3ccc(Cl)cc3)nn2)c1  viability (CCK-8; 20 µM; 72 h): 121%
CCCCC(=O)Nc1ccc(-c2ccc3ncn(CC4CC4)c(=O)c3c2)cn1  pIC50 (CCK-8; 72 h): 6.38
CCC(=O)NCc1ccc(-c2cnc(C3CN(C(=O)c4ccc(NC(=O)[C@@H]5CC(C)(C)CN5)s4)C3)s2)c2ccccc12  GI50 (14 days): 0.46 µM
C[C@H](N)C(=O)Nc1ccccc1/N=c1\cc(-c2ccc3c(c2)OCO3)oc2ccccc12  inhibition (CCK-8; 1 µM): -2.13%
CCCCC(=O)Nc1ccc(-c2ccc3ncn(CCC)c(=O)c3c2)cc1F  pIC50 (CCK-8; 72 h): < 5.00
C[C@H](N)C(=O)Nc1ccccc1/N=c1\cc(-c2ccc3c(c2)OCCO3)oc2c(N)cccc12  inhibition (CCK-8; 1 µM): 0.27%
COc1ccc(NC(=O)Nc2ccc(-c3cn(Cc4ccc(C)cc4)nn3)cc2)cc1  viability (CCK-8; 50 µM; 72 h): 76.2%
CCCCC(=O)Nc1ccc(-c2ccc3ncn(CCC(C)C)c(=O)c3c2)cn1  pIC50 (CCK-8; 72 h): 6.35
COc1ccc2/c(=N/c3ccccc3NC(=O)N3CCOCC3)cc(-c3ccc4c(c3)OCCO4)oc2c1  inhibition (CCK-8; 1 µM): 2.09%
